Where a SMILES comes first, the peptide text is derived from it. [ ]: non-standard residue; d: D form. The star is where a group is joined. Phe(3-F) = N[C@@H](Cc1cccc(F)c1)C(=O)O; Tos = Cc1ccc(S(=O)(=O)*)cc1

Assay [1] addresses Somatostatin receptor type 2 (Homo sapiens, UniProt P30874). Nature of the assay: Antagonistic activity towards sst2 receptor in GH4C1 cells a concentration of 1-2 x 10e6/mL incubated for 20 minutes. Type of assay: functional, cell-based, GH4-C1. An outline of the steps:
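GH4C1 pituitary cells (1–2×10⁶/mL) exposed to compound dose-titrations with 100 nM VIP plus 10 nM somatostatin 14, 20 min at 37 °C. cAMP content read against cAMP standards in adenylyl cyclase activation plates. Antagonism scored as a cAMP rise over VIP+somatostatin control wells. Values from single experiments or means of 2–4 replicate experiments.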

The target in assay [2] is Somatostatin receptor type 2 (Sus scrofa). The experiment in a line: Inhibitory concentration towards binding of sst2 receptor using [125I]somatostatin as radioligand in Neuro2A cells.

Somatostatin receptor type 2, sequence (P30874 whole entry): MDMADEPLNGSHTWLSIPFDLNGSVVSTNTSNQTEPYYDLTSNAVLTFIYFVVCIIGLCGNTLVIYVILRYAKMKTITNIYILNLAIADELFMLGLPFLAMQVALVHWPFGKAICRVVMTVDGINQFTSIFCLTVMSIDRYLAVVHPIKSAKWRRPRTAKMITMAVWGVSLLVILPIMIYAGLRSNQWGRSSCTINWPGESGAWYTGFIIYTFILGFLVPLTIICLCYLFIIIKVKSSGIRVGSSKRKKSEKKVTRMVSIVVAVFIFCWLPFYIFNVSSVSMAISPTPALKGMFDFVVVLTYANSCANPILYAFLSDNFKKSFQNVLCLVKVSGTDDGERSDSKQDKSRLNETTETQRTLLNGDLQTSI

With `CC(C)(C)OC(=O)[C@H](CCCCN)NC(=O)[C@H](Cc1c[nH]c2ccccc12)NC(=O)c1ccc(-c2ccccc2)cc1`, the figures for the half-maximal inhibitory concentration (IC50) in assay [1] and in assay [2] were 1200 nM and 85 nM, respectively.
The corresponding values for `CC(C)(C)OC(=O)[C@H](CCCCN)NC(=O)[C@@H](Cc1c[nH]c2ccccc12)NC(=O)N1CCN(S(=O)(=O)c2ccccc2)CC1` are 29 nM and 2.9 nM.
The corresponding values for `CC(C)(C)OC(=O)[C@H](CCCCN)NC(=O)[C@@H](Cc1c[nH]c2ccccc12)NC(=O)C1CCN(S(=O)(=O)c2ccccc2)CC1` are 120 nM and 3.2 nM.
As to `CC(C)(C)C1N[C@H](C(=O)NC(Cc2cccc3ccccc23)C(N)=O)CSSC[C@@H](NC(=O)C(N)Cc2cccc(F)c2)C(=O)NC(Cc2cccnc2)C(=O)N[C@@H](Cc2c[nH]c3ccccc23)C(=O)N[C@@H](CCCCN)C1=O` (stereo partly drawn), the half-maximal inhibitory concentration (IC50) in assay [1] (gh4-c1) was determined as 270 nM; in assay [2] (neuro2a) it was 4.1 nM.
Take `Cc1ccc(S(=O)(=O)N2CCN(C(=O)N[C@H](Cc3c[nH]c4ccccc34)C(=O)N[C@@H](CCCCN)C(=O)OC(C)(C)C)CC2)cc1`: the IC50 amounted to 7700 nM in assay [1] and 9.2 nM in assay [2].
The corresponding values for `CC(C)(C)OC(=O)[C@H](CCCCN)NC(=O)[C@@H](Cc1c[nH]c2ccccc12)NC(=O)N1CCN(C(=O)c2ccccc2)CC1` are 1600 nM and 6.9 nM.
For `CC(C)(C)OC(=O)[C@H](CCCCN)NC(=O)[C@@H](Cc1c[nH]c2ccccc12)NC(=O)N1CCC(n2c(=O)[nH]c3ccccc32)CC1` the same measures were 6.5 nM and 0.26 nM.
Consider `Cc1ccc(C(=O)N2CCN(C(=O)N[C@H](Cc3c[nH]c4ccccc34)C(=O)N[C@@H](CCCCN)C(=O)OC(C)(C)C)CC2)cc1`, for which the IC50 amounted to 67 nM in assay [1] and 4.4 nM in assay [2].
The corresponding values for `COC(=O)[C@H](CCCN=C(N)N)NC(=O)[C@H](Cc1cccc(F)c1)NS(=O)(=O)c1ccc(C)cc1` (Tos-[Phe(3-F)]-Arg-OMe) are 6500 nM and above 2000 nM.

As usually defined, the IC50 is the point on the concentration scale where inhibition reaches its midpoint. Higher therefore signals weaker potency.

These data come from ChEMBL document CHEMBL1133812, “Small molecule somatostatin receptor subtype-2 antagonists” (Bioorg Med Chem Lett, 2001).
